ChEMBL document CHEMBL1821641, “Synthesis and biological evaluation of 1-substituted-3(5)-(6-methylpyridin-2-yl)-4-(quinoxalin-6-yl)pyrazoles as transforming growth factor-β type 1 receptor kinase inhibitors” (Eur J Med Chem, 2011)

Key:
TGF-beta receptor type-1 = target: T1, TGF-beta receptor type-1 (Homo sapiens, UniProt P36897); assay: Inhibition of human recombinant GST-fused ALK5 expressed in insect Sf9 cells using casein as substrate by radiometric kinase assay
T1 sequence (P36897 whole entry): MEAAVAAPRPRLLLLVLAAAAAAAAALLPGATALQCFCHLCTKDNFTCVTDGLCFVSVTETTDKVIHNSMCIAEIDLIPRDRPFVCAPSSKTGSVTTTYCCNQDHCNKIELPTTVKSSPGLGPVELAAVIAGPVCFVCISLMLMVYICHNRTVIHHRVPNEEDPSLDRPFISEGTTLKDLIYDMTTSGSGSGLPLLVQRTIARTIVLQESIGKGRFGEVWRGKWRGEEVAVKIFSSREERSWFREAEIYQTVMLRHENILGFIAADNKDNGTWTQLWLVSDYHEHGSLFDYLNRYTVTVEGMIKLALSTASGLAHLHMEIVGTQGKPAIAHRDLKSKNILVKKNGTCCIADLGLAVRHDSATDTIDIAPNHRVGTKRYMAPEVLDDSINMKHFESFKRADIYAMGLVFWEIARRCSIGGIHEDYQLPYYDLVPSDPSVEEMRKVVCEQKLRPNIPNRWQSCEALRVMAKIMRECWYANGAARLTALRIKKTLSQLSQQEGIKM

[1] = target: Mitogen-activated protein kinase 14 (Homo sapiens, UniProt Q16539); assay: Inhibition of human recombinant p38alpha expressed in Escherichia coli using ATF2 as substrate by radiometric kinase assay
Homo sapiens = species: Homo sapiens; assay: Selectivity index, ratio of IC50 for human recombinant p38alpha to IC50 for human recombinant ALK5
How it was run: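 Ratio of IC50 values from two radiometric (33P) protein kinase assays run by a contract lab. ALK5 assay: human recombinant GST-fusion kinase domain expressed in Sf9 cells via baculovirus, with casein as substrate. p38α assay: untagged human recombinant enzyme expressed in E. coli and Ni-agarose purified, with ATF2 as substrate, tested up to 1 μM. Index = IC50 p38α / IC50 ALK5.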

[2] = Chemical stability of compound; assay type: physicochemical

Sequence of Mitogen-activated protein kinase 14 (Q16539 whole entry): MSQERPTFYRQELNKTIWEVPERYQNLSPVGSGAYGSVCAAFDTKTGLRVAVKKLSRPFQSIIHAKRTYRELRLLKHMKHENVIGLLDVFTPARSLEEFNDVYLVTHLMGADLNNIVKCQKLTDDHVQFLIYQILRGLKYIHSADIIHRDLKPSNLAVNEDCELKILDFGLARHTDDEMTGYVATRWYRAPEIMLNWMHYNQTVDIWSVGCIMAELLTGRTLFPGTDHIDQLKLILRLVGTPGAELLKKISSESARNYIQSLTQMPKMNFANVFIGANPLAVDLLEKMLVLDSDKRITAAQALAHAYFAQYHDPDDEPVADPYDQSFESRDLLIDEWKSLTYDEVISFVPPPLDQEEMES

Structure (SMILES) | IC50 (TGF-beta receptor type-1) | IC50 [1] | Ratio IC50 (Homo sapiens) | Stability [2]
Cc1cccc(-c2nn(CC(=S)Nc3ccccc3)cc2-c2ccc3nccnc3c2)n1 | 13 nM | > 1000 nM | > 77 | Stable
Cc1cccc(-c2nn(CC(=S)Nc3ccccc3)cc2-c2ccc3nc(C)c(C)nc3c2)n1 | > 1000 nM | > 1000 nM | – | –
Cc1cccc(-c2nn(CC(=O)Nc3ccccc3)cc2-c2ccc3nc(C)c(C)nc3c2)n1 | > 1000 nM | > 1000 nM | – | –
Cc1cccc(-c2c(-c3ccc4nccnc4c3)cnn2CC(=O)Nc2cccc(C#N)c2)n1 | 737 nM | > 1000 nM | > 1 | –
Cc1cccc(-c2[nH]c(Cc3cccc(C(N)=O)c3)nc2-c2ccc3nccnc3c2)n1 | – | – | 28 | –
Cc1cccc(-c2nn(CC(=S)Nc3cccc(C#N)c3)cc2-c2ccc3nccnc3c2)n1 | 26 nM | > 1000 nM | > 38 | –
Cc1cccc(-c2nn(CCC(=O)Nc3cccc(C#N)c3)cc2-c2ccc3nc(C)c(C)nc3c2)n1 | > 1000 nM | > 1000 nM | – | –
Cc1cccc(-c2nn(CC(=O)Nc3ccccc3)cc2-c2ccc3nccnc3c2)n1 | 38 nM | > 1000 nM | > 26 | –
Cc1cccc(-c2nn(CCC(=O)Nc3ccccc3)cc2-c2ccc3nccnc3c2)n1 | 82 nM | > 1000 nM | > 12 | –
Cc1cccc(-c2c(-c3ccc4nccnc4c3)cnn2CC(=O)Nc2ccccc2)n1 | 143 nM | > 1000 nM | > 7 | –
Cc1cccc(-c2nn(CC(=O)Nc3cccc(C#N)c3)cc2-c2ccc3nc(C)c(C)nc3c2)n1 | > 1000 nM | > 1000 nM | – | –
Cc1cccc(-c2nn(CC(=O)Nc3cccc(C(N)=O)c3)cc2-c2ccc3nccnc3c2)n1 | 48 nM | > 1000 nM | > 21 | –
Cc1cccc(-c2nn(CC(=O)Nc3cccc(C(N)=O)c3)cc2-c2ccc3nc(C)c(C)nc3c2)n1 | > 1000 nM | > 1000 nM | – | –
Cc1cccc(-c2c(-c3ccc4nc(C)c(C)nc4c3)cnn2CC(=O)Nc2ccccc2)n1 | > 1000 nM | > 1000 nM | – | –
Cc1cccc(-c2c(-c3ccc4nc(C)c(C)nc4c3)cnn2CC(=O)Nc2cccc(C#N)c2)n1 | > 1000 nM | > 1000 nM | – | –
Cc1cccc(-c2nn(CC(=S)Nc3cccc(C#N)c3)cc2-c2ccc3nc(C)c(C)nc3c2)n1 | > 1000 nM | > 1000 nM | – | –
Cc1cccc(-c2nn(CC(=O)Nc3cccc(C#N)c3)cc2-c2ccc3nccnc3c2)n1 | 153 nM | > 1000 nM | > 7 | –
